MPTP block: permeability transition pore inhibition; 360,000 tested, 1.4% active; AID 602449; inhibition, % at 10 µM; isolated mouse mitochondria, Ca2+ swelling absorbance, 30 min;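 active = inhibition of 50% or more, scaled per plate between neutral and stimulator controls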;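 note: 0% = DMSO wells given calcium and 100% = 1 mM EGTA wells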
GRIN3A LBD mod: modulates the human NR3A ligand-binding domain; NR3A LBD differential scanning fluorimetry, Tm shift; 0% = protein alone, 100% = glycine-bound protein; Tm shift relative to glycine control, % at 25 µM; 340,000 tested, 2.5% active;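 active = melting temperature shift of at least 10% of the positive control shift, at one fixed dose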
CHOP inhibitor: blocks CHOP induction under ER stress; CHO-K1 CHOP-promoter luciferase, tunicamycin-induced, 15-18 h; inhibition, % at 10 µM; 220,000 tested, 3.8% active;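 active = compounds that reduced the stress-induced luciferase reporter signal by more than about 70% of percent inhibition, limit read from the data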;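 note: 0% = tunicamycin plus vehicle and 100% = wells without tunicamycin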
WT yeast gro inh: growth inhibition of WT yeast, mitochondrial fusion screen; mitochondrial fusion phenotypic screen, WT strain; inhibition, % at 10 µM; 190,000 tested, 2.1% active; AID 1362; in the data active = inhibition above about 58%; tested in S. cerevisiae
TbMetRS inhib: blocks T. brucei methionyl-tRNA synthetase activity; purified T. brucei MetRS, ATP depletion, Kinase-Glo luminescence; inhibition, % at 11.9 µM; 360,000 tested, 0.4% active; AID 624268;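 active = inhibition above a per-plate cutoff of the control wells' mean inhibition plus 3 SD, cut at about 5.5% in these data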;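 note: 0% = DMSO wells median and 100% = median of wells with control inhibitor compound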
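Test system: purified T. brucei MetRS enzyme. Also added: ATP, methionine and E. coli bulk tRNA substrates. Compound: 11.9 µM single point. Schedule: 15 min enzyme-compound preincubation, 2 h reaction, 10 min detection, 25 °C. Signal: luciferase luminescence of residual ATP, Kinase-Glo. Evaluation: percent inhibition versus plate control medians. Controls: DMSO wells, low control.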
EBV gp42 inh: EBV gp42 inhibition; Q1HVG2; Fluorescence polarization binding assay, mP read-out; inhibition, % (tested at 21.74 µM); 220,000 tested, 0.42% active; AID 1085; in the data active = inhibition above about 50%
Target sequence (Q1HVG2 whole entry, looked up): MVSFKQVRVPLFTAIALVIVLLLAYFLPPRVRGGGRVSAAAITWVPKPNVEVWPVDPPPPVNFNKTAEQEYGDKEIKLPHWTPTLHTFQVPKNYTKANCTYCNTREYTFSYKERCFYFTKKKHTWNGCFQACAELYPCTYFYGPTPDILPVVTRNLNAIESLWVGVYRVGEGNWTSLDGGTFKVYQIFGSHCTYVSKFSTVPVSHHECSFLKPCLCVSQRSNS
An asterisk follows results filed as active; . = no result shown. Rows were chosen to be rich in hits. Some 6.4% of all compounds tested hit in one or more screens of this group.

SMILES	MPTP block	GRIN3A LBD mod	CHOP inhibitor	WT yeast gro inh	TbMetRS inhib	EBV gp42 inh
C=CCn1c(SCc2c(C)noc2C)nc2sc3c(c2c1=O)CCCC3	4	-1	83*	28	0	-13
C=CCn1c(O)c(N=Nc2ccccc2C)c2ccccc21	.	0	-20	-17	.	68*
Cc1ccc(C(=O)NCCCN2CCOCC2)o1	3	2	31	-9	0	-1
CCOCCn1c(N2CCN(c3ccccc3)CC2)nc2c1c(=O)n(C)c(=O)n2C	0	0	38	-18	0	-16
CCC(=O)Nc1ccc2c(c1)ncn2-c1ccc(OC)cc1	-1	-1	20	-7	0	-2
COc1ccc(C2=NOC(Cn3nc(-c4ccccc4)cc3C(=O)NCc3ccccc3OC)C2)cc1 (stereo not given)	0	25*	.	.	0	.
CC(C)(C)C(=O)/C=c1\[nH]c(=O)/c(=C\c2ccccc2F)s1	12	-3	60	3	0	-16
CCOc1cc(C(=O)N(C)Cc2cc3ccccc3[nH]c2=O)cc(OCC)c1OCC	1	-1	-23	78*	-1	-4
CC(=O)Nc1ccc(NC(=O)c2ccc(COc3ccccc3)cc2)cc1	0	10*	.	.	-1	.
C/C=C(/C(=C/C)c1ccc(O)cc1)c1ccc(O)cc1	3	-19	46	63*	-1	8
COc1cccc(Cn2c(=S)[nH]c3ccc(N4CCOCC4)cc3c2=O)c1	4	22*	-15	-5	0	-10
C=CCN1C(=O)/C(=C2/Sc3ccccc3N2C)SC1=Nc1ccccc1C	-1	2	0	-6	0	-43
Cc1ccc(C(=O)NC(=S)/C=C2\N(C)c3ccccc3C2(C)C)cc1	1	2	36	67*	-1	-18
COc1ccc([N+](=O)[O-])cc1NC(=O)c1cncc(Br)c1	0	0	29	-20	0	-3
C[n+]1c2n(c3ccccc31)N=C(c1ccc(-c3ccccc3)cc1)CS2	1	-1	47	87*	0	-17
COc1ccc(OCC(=O)OC(C)CN2CCCCC2)cc1 (stereo not given)	1	0	.	.	-1	.
O=C(O)c1cc(N/N=C/c2c[nH]c3ccccc23)ccc1Cl	-2	22*	.	.	0	.
Cc1ccc(S(=O)(=O)NCC2CCC(C(=O)NCc3ccc4c(c3)OCO4)CC2)cc1 (stereo not given)	-2	15*	6	8	-1	-6
Clc1ccc2c(NCc3ccccn3)ncnc2c1	-2	-2	1	-6	3	-15
O=C(NNC(=O)c1cccnc1)Nc1ccc(Cl)c(Cl)c1	0	2	43	5	0	11
CC(C)c1c(C(=O)N/N=C/c2ccsc2)nnn1-c1nonc1N	2	6	.	.	0	.
CC(NC(=O)COC(=O)C1CCN(c2ccc(C(F)(F)F)cn2)CC1)c1ccccc1 (stereo not given)	1	.	.	.	0	.
CCc1nc(N)nc(N)c1-c1ccc(N(C)Cc2ccccc2)c([N+](=O)[O-])c1	39	13*	.	.	0	.
O=C(N/N=C/c1cn(-c2cccs2)nc1-c1ccccc1)c1ccccc1Cl	2	14*	20	16	0	4
COC(=O)c1c(NC(=O)COC(=O)c2ccc(O)cc2)sc2c1CCCCC2	41	18*	56	2	-1	18
SMILES	MPTP block	GRIN3A LBD mod	CHOP inhibitor	WT yeast gro inh	TbMetRS inhib	EBV gp42 inh
COc1ccc(/C=C/C(=O)NC(=S)NNC(=O)c2c(-c3ccccc3)noc2C)cc1	14	-1	42	-26	0	-35
O=C(Nc1ccc2[nH]c3c(c2c1)CCCC3)c1ccco1	1	-2	42	17	-1	68*
CCn1c(SCC(=O)NCc2ccccc2)nnc1-c1ccccc1O	0	-1	82*	-14	0	-30
COc1ccc(-n2cc(-c3ccccc3)c3c(NCCCN4CCOCC4)ncnc32)cc1	-1	-4	5	25	0	-1
CCc1ccc(CN(C(=O)c2cc3ccccc3oc2=O)C2CCS(=O)(=O)C2)cc1 (stereo not given)	3	-1	-29	10	0	-1
Cc1ccc(S(=O)(=O)N2CCC(C(=O)OCC(=O)N3CCC(C)CC3)CC2)cc1C	0	1	.	.	0	.
C=CCn1c(=O)c2ccc(C(=O)NCc3ccccc3)cc2n(Cc2ccc(C)cc2)c1=O	0	0	79*	-10	0	-17
CC(C)C(=O)NCCc1nc2ccccc2n1CCCOc1ccc(Cl)cc1	0	0	12	70*	0	-3
O=C(Nc1ccc2nc(-c3ccco3)[nH]c2c1)c1cccs1	-1	13*	-11	4	0	-4
O=C(COc1ccccc1)NC(=S)N1CCc2ccccc21	1	-2	-15	47	1	2
CCNC(=S)N1CCN(c2nc(-c3cccc(OC)c3)cs2)CC1	2	19*	.	.	-1	.
Cn1c(CSc2ncn[nH]2)nc2ccccc21	2	-1	4	12	-1	-14
O=C(Nc1cccn2ncnc12)c1ccccc1	1	-2	6	-12	0	-10
CC(=O)N1CN(S(=O)(=O)c2ccc(C)cc2)CC1C (stereo not given)	-1	-6	-15	-3	0	-18
COc1ccc(/C=N/NC(=O)c2nc(-c3ccccc3)cc(-c3ccccc3)n2)cc1OC	-7	-1	-19	9	0	-10
Cc1ccc(-c2onc3ccc(C4(C)OCCO4)cc23)cc1	1	4	86*	19	0	-8
COc1cc(/C=C/C(=O)Nc2nnc(CC(C)(C)C)s2)cc(OC)c1OC	5	9	90*	-10	0	-27
O=[N+]([O-])c1ccc(Nc2nc(N/N=C\c3ccc4c(c3)OCO4)nc(N3CCCCC3)n2)cc1	3	13*	32	32	1	-13
Cc1cccc(OCC(=O)Nc2ccc3oc(=O)ccc3c2)c1C	-1	14*	.	.	0	.
CCN(c1ccccc1)S(=O)(=O)c1ccc(Cl)c(NC(=O)c2ccc(=O)[nH]n2)c1	0	-2	.	.	0	.
CCc1nc2ccc(C(=O)Nc3ccc(NC(C)=O)cc3)cn2c1N(C)C(=O)Cc1ccccc1	3	.	.	.	0	.
COc1ccc(S(=O)(=O)c2c(O)c3ccc(C(=O)Nc4cccc(F)c4)cc3[nH]c2=O)cc1	-1	-1	.	.	0	.
O=C(CCCCC(=O)NN=Cc1ccccc1O)NN=Cc1ccccc1O	1	35*	.	.	0	.
